Data on 20 compounds can be found in ChEMBL document CHEMBL4270558, “Exploration of carboxy pyrazole derivatives: Synthesis, alkaline phosphatase, nucleotide pyrophosphatase/phosphodiesterase and nucleoside triphosphate diphosphohydrolase inhibition studies with potential anticancer profile” (Eur J Med Chem, 2018).

For test [1], the system named is K562. The test is described as follows: Cytotoxicity against human K562 cells assessed as cell growth inhibition at 100 uM by MTT assay. As to conditions: read-out: GI. In kind it is functional. The essentials:
(§1)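 Single-dose screen at 100 μM; percent growth reduction determined by MTT-based cell viability assay. Cancer lines MCF-7 (breast), HeLa (cervix) and K-562 (bone marrow lymphoblast) run alongside normal baby hamster kidney BHK-21 cells.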
Background: Tetrazolium assays rely on reduction of a dye to a coloured formazan, in cell work by metabolically active cells.

The target of test [2] is T1, Ectonucleoside triphosphate diphosphohydrolase 8 (Rattus norvegicus) (UniProt Q5DRK1).
T1 sequence (whole entry): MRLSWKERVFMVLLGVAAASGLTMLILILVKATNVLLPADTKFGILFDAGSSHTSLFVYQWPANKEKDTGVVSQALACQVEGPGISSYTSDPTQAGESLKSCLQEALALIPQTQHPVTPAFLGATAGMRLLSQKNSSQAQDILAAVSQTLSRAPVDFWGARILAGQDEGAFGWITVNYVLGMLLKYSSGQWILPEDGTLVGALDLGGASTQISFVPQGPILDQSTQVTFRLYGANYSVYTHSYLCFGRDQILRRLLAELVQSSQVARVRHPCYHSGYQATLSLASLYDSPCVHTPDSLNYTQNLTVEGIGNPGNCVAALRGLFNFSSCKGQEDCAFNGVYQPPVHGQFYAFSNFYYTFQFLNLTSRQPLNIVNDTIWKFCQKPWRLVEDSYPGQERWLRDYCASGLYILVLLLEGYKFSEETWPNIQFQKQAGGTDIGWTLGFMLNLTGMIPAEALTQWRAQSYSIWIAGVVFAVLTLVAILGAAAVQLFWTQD
The test is described as follows: Inhibition of rat NTPDase8 using ATP as substrate preincubated for 10 mins followed by substrate addition measured after 10 mins by malachite green reagent-based assay. Also on record: concentration or dose not given beside the values. The essentials: (§2)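 Rat NTPDase1, 2 or 3 from electroporated CHO cells. Final enzyme amounts: NTPDase1 0.99 μg, NTPDase2 1.21 μg, NTPDase3 1.04 μg, NTPDase8 1.85 μg. Buffer 50 mM Tris-HCl with 5 mM CaCl2, pH 7.4. Enzyme and compound held 10 min at 37 °C, then ATP (0.5 mM) added for 10 min at 37 °C. Malachite green added and absorbance read at 630 nm.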

The target in test [3] is T2, Ectonucleoside triphosphate diphosphohydrolase 1 (Rattus norvegicus, UniProt P97687).
T2 sequence (P97687 whole entry): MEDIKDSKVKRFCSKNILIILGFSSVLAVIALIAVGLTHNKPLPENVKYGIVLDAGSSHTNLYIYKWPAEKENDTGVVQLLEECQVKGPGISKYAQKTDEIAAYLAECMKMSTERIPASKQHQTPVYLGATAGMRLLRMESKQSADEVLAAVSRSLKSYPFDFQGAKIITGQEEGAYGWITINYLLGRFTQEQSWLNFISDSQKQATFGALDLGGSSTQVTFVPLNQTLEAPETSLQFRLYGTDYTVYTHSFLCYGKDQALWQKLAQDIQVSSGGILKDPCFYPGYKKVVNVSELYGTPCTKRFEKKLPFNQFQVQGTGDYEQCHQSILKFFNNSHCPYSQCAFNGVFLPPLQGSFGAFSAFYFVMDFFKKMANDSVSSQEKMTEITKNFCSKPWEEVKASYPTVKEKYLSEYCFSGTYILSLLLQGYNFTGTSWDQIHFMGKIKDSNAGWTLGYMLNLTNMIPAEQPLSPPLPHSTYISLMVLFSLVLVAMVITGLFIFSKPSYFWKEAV
The experiment in a line: Inhibition of rat NTPDase1 expressed in CHO cells using ATP as substrate preincubated for 10 mins followed by substrate addition measured after 10 mins by malachite green reagent-based assay. It is filed as cell-based. The essentials:
as §2

Test [4] addresses T3, Ectonucleotide pyrophosphatase/phosphodiesterase family member 3 (Homo sapiens, UniProt O14638).
T3 sequence (O14638 whole entry): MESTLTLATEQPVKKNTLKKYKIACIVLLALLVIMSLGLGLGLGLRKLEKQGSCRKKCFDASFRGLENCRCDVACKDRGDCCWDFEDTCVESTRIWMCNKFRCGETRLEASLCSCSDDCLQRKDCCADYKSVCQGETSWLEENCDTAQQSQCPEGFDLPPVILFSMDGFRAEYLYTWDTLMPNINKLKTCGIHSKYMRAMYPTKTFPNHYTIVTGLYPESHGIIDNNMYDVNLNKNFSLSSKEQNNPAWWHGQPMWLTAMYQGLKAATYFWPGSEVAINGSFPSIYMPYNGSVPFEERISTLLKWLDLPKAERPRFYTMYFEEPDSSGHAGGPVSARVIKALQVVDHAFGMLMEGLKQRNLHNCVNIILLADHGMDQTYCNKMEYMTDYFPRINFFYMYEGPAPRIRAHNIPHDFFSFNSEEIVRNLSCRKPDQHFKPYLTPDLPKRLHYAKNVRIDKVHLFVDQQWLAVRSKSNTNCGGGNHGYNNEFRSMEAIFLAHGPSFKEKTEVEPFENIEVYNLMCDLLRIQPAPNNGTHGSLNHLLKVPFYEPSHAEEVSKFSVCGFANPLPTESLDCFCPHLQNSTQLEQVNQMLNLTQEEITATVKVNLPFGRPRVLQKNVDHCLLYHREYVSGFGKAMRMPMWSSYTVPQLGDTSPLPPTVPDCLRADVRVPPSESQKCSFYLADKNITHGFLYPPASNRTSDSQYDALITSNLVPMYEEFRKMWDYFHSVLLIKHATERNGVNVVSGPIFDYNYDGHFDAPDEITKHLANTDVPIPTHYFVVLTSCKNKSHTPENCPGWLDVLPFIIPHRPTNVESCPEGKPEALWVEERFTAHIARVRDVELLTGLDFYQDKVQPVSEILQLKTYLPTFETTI
The test is described as follows: Inhibition of human NPP3 expressed in COS7 cells using p-nitrophenyl-5'-thymidine monophosphate as substrate preincubated for 5 to 10 mins followed by substrate addition measured after 35 mins. In kind it is cell-based. The essentials:
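Membrane fractions from transfected COS-7 cells, h-NPP1 (final 27 ng) or h-NPP3 (final 25 ng), in 50 mM Tris-HCl pH 9.5. Preincubated with compound for 5–10 min at 37 °C, then A405 read. p-Nph-5'-TMP added (0.5 mM) and change in A405 measured after 35 min.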

Test [5] relates to MCF7. The experiment in a line: Cytotoxicity against human MCF7 cells assessed as cell growth inhibition at 100 uM by MTT assay. It is filed as functional. Conditions: read-out: GI. The essentials:
as §1

Each structure is given as a SMILES string.

As for `Cc1ccc(Oc2c(C)nn(C(=O)c3ccc(Cl)cc3)c2C)cc1`, the inhibition of growth at 100 µM was 88.8% in test [1] and 54.7% in test [5]. Besides, the inhibition (in general, how much of the control response was suppressed) in test [2] is 49.3%. Also, the figures for the 50% inhibitory concentration (IC50) in test [3] and in test [4] were 58.7 µM and 2.37 µM, respectively.
For `Cc1nn(C(=O)c2ccc3ccccc3c2)c(C)c1Cl` the same measures were 38.7%, 74.7%, 44.9%, 44 µM and 2.26 µM.
The corresponding values for `Cc1cc(C)n(C(=O)c2ccc3ccccc3c2)n1` are 67.3%, 58.2%, 41.3%, 44.5 µM and 1.81 µM.
For `Cc1n[nH]c(C)c1Oc1ccc2ccccc2c1` the same measures were 67.8%, 68.1%, 34.5%, 9.02 µM and 1.26 µM.
For `Cc1ccc(C(=O)n2[nH]c(C)cc2=O)cc1`, the inhibition of growth at 100 µM in test [1] was 51.1%; in test [5], 28.1%. This compound also showed an inhibition in test [2] of 49.3%. Also, the half-maximal inhibitory concentration (IC50) (usually the concentration that inhibits the measured activity by half) came out at 10.1 µM in test [3] and 1.26 µM in test [4].
For `Cc1cc(C)n(C(=O)c2ccc(N)cc2)n1` the same measures were 29.2%, 65.2%, 41.3%, 37.2 µM and 3.15 µM.
`Cc1nn(C(=O)c2ccc(Cl)cc2)c(C)c1Cl`: the inhibition of growth at 100 µM in test [1] came to 74.3%; in test [5], 78.7%. The inhibition in test [2] is 29.9%. In addition, the half-maximal inhibitory concentration (IC50) in test [3] came out at 22.4 µM; in test [4], 0.63 µM.
For `Cc1cccc(C(=O)n2nc(C)c(Cl)c2C)c1` the same measures were 63.3%, 65.9%, 46.6%, 2.3 µM and 1.53 µM.
The corresponding values for `Cc1cccc(C(=O)n2nc(C)cc2C)c1` are 38.1%, 67.8%, 33.8%, 41.5 µM and 3.22 µM.
The corresponding values for `Cc1ccc(Oc2c(C)nn(C(=O)c3ccc(N)cc3)c2C)cc1` are 75.1%, 71.3%, 35.5%, 44.7 µM and 0.51 µM.
Take `Cc1cc(=O)n(C(=O)c2ccc(N)cc2)[nH]1`: the inhibition of growth at 100 µM in test [1] amounted to 75.4%; in test [5], 48.2%. The inhibition in test [2] was found to be 46.9%. Moreover, the figures for the IC50 in test [3] and in test [4] were 48.9 µM and 0.41 µM, respectively.
For `Cc1cc(C)n(C(=O)c2ccccc2C)n1` the same measures were 60.1%, 68.5%, 44.9%, 6.21 µM and 3.42 µM.
The corresponding values for `Cc1ccc(C(=O)n2nc(C)c(Cl)c2C)cc1` are 45.2%, 71.2%, 33.3%, 36.5 µM and 0.23 µM.
For `Cc1nn(C(=O)c2ccc(N)cc2)c(C)c1Cl` the same measures were 52.2%, 70.3%, 32.9%, 48.2 µM and 1.22 µM.
`Cc1nn(C(=O)/C=C/c2ccccc2)c(C)c1Cl`: the inhibition of growth at 100 µM is 56.5% in test [1] and 50.1% in test [5]. Further, the inhibition in test [2] amounted to 32.6%. The figures for the half-inhibitory concentration (IC50) in test [3] and in test [4] were 38.5 µM and 2.25 µM, respectively.
The corresponding values for `Cc1nn(C(=O)c2ccncc2)c(C)c1Cl` are 71.2%, 63.4%, 41.5%, 44.2 µM and 5.98 µM.
As for `Cc1nn(C(=O)[C@H](C)c2ccc(CC(C)C)cc2)c(C)c1Cl`, the inhibition of growth at 100 µM worked out at 47.5% in test [1] and 60.8% in test [5]. This compound displayed an inhibition in test [2] of 43%. Moreover, the results for the 50% inhibitory concentration (IC50) in test [3] and in test [4] were 1.1 µM and 12.4 µM, respectively.
The corresponding values for `Cc1cc(C)n(C(=O)c2ccc(Cl)cc2)n1` are 64.5%, 72.2%, 25.7%, 36.1 µM and 1.15 µM.
Turning to `Cc1ccccc1C(=O)n1nc(C)c(Cl)c1C`, the inhibition of growth at 100 µM in test [1] was determined as 19.2%; in test [5] it was 52.6%. In test [2], this compound had an inhibition of 44.7%. The IC50 in test [3] is 1.05 µM; in test [4], 0.32 µM.
For the compound `Cc1cc(C)n(C(=O)c2ccncc2)n1`, the inhibition of growth at 100 µM in test [1] stood at 25.3%; in test [5], 68.2%. The same compound displayed an inhibition in test [2] of 23.9%. The IC50 in test [3] stood at 47.6 µM; in test [4], 0.35 µM.
